In ChEMBL document CHEMBL3526116, “Toxicological evaluation of acyl glucuronides of nonsteroidal anti-inflammatory drugs using human embryonic kidney 293 cells stably expressing human UDP-glucuronosyltransferase and human hepatocytes” (Drug Metab Dispos, 2011):

Columns and labels:
HEK293 [1] = assay: Cytotoxicity against HEK293 cells expressing UGT assessed as LDH leakage at 0.1 mM after 6 to 24 hrs by spectrophotometric analysis relative to total cell LDH level; type: ADME, cell-based; settings: human, hek293, 100 µM
Procedure, shortened: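 Stable UGT-expressing or mock HEK293 lines in DMEM with 0.5% FBS, 2 x 10^4 cells/well, drug for 6, 12 or 24 h. LDH released into medium read at 490 nm (690 nm reference); percentage calculated against maximum release from control cells lysed with 1% Triton X-100.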

HEK293 [2] = assay: Cytotoxicity against HEK293 cells expressing UGT1A3 assessed as decrease in cell viability at 0.1 mM measured at 24 hrs by MTT assay; type: ADME, cell-based; settings: human, hek293, 24 h, 100 µM
HEK293 [3] = assay: Cytotoxicity against HEK293 cells expressing UGT1A4 assessed as decrease in cell viability by measuring intracellular ATP content at 0.1 mM by CellTiter-Glo luminescent assay; type: ADME, cell-based; settings: human, hek293, 100 µM; TDE = time-dependent effect
Procedure, shortened: (§1)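 UGT1A3 or UGT1A4 stable HEK293 cells, 2 x 10^4 cells/well in 0.1 mL DMEM with 0.5% FBS, drug for 6, 12 or 24 h. Viability from intracellular ATP via CellTiter-Glo luminescence, expressed as percent of control cells. Mean ± SD of triplicates.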

[4] = biological target: T1, UDP-glucuronosyltransferase 1A4 (Homo sapiens, UniProt P22310); assay: Activity of human UGT1A4 expressed in HEK293 cells assessed as enzyme-mediated diclofenac acyl-beta-D-glucuronide formation at 0.1 mM measured at 24 hrs by LC-MS/MS analysis; type: ADME, cell-based; settings: hek293, 24 h, 100 µM
T1 sequence (P22310 whole entry): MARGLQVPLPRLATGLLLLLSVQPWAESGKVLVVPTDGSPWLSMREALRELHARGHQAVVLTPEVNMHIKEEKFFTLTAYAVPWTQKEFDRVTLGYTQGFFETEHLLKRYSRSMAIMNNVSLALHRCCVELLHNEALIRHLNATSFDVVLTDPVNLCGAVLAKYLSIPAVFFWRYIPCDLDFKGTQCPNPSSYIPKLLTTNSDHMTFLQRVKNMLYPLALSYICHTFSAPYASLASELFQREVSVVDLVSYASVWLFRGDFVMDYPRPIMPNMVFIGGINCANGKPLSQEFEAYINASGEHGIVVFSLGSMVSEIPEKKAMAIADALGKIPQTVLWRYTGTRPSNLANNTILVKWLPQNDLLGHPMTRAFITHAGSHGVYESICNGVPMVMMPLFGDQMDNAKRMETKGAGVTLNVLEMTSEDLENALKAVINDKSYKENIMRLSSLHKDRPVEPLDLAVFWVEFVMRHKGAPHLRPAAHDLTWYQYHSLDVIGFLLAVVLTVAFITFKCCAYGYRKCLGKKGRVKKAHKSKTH
Procedure, shortened: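 HEK293 stably expressing human UGT1A4, 2 x 10^5 cells/well in DMEM with 0.5% FBS, drug exposure 6–24 h, DMSO ≤0.1% final. Acyl glucuronide in cell fraction and medium measured by LC-MS/MS after methanol/acetic acid (100:1) precipitation and centrifugation. Triplicate determinations.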

HEK293 [5] = assay: Cytotoxicity against mock transfected HEK293 cells assessed as decrease in cell viability at 0.1 mM […]; type: cell-based; settings: human, hek293, 100 µM; TDE = time-dependent effect
Hepatocyte [6] = assay: Cellular uptake in human hepatocytes at 0.1 mM measured at 6 hrs by LC-MS/MS analysis in absence of acyl glucuronidation inhibitor (-)-borneol; type: ADME, cell-based; settings: 100 µM
Procedure, shortened: (§2)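 Cryopreserved pooled human hepatocytes on collagen-coated wells, 2 × 10^5 cells/well in HCM medium with 0.5% FBS, preincubated 30 min with or without 1 mM (-)-borneol, then drug for 6 h; DMSO ≤0.2% final. Parent drug in cell fraction measured by LC-MS/MS after methanol/acetic acid extraction. Mean ± SD of triplicates.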

HEK293 [7] = assay: Genotoxicity in HEK293 cells expressing UGT1A3 assessed as DNA strand breaks at 0.1 mM after 24 hrs by comet assay; type: toxicity, cell-based; settings: human, hek293, 24 h, 100 µM
Procedure, shortened: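 HEK293 cells stably expressing UGT1A3, seeded 24 h before treatment and exposed 24 h in 0.5% FBS DMEM (vehicle 0.1% DMSO). Alkaline comet assay: low-melting agarose embedding, lysis pH 10 for 1 h at 4°C, 30 min unwinding in NaOH/EDTA, electrophoresis 300 mA for 20 min, ethidium bromide stain. Tail extent moment scored on 150-180 cells over more than 3 experiments, median (IQR).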

Hepatocyte [8] = assay: Cellular uptake in human hepatocytes at 0.1 mM measured at 6 hrs by LC-MS/MS analysis in presence of acyl glucuronidation inhibitor (-)-borneol; type: ADME, cell-based; settings: 100 µM; procedure, shortened: as §2
HEK293 [9] = assay: Cytotoxicity against HEK293 cells expressing UGT assessed as decrease in cell viability at 0.1 mM measured up to 72 hrs by MTT assay; type: ADME, cell-based; settings: human, hek293, 72 h, 100 µM
Procedure, shortened: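 Mock and UGT1A3/UGT1A4 stable HEK293 cells given drug for up to 72 h; viability measured by WST-8-based MTT assay.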

[10] = biological target: T2, UDP-glucuronosyltransferase 1A3 (Homo sapiens, UniProt P35503); assay: Activity of human UGT1A3 expressed in HEK293 cells assessed as enzyme-mediated diclofenac acyl-beta-D-glucuronide formation at 0.1 mM measured at 24 hrs by LC-MS/MS analysis; type: ADME, cell-based; settings: hek293, 24 h, 100 µM
T2 sequence (P35503 whole entry): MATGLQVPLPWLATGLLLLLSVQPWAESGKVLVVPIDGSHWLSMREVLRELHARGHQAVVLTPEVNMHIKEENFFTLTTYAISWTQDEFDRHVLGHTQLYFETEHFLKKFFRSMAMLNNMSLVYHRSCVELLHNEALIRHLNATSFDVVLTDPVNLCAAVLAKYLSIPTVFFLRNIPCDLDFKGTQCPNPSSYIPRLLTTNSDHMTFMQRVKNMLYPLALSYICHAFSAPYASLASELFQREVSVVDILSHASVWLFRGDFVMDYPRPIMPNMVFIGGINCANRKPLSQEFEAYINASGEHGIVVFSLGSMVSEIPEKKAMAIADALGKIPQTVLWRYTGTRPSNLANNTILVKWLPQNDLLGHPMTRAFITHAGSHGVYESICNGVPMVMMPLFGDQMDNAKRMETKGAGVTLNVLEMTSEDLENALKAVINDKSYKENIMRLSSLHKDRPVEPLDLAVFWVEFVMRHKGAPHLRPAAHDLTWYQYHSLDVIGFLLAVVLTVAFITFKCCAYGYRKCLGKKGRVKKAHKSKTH
Procedure, shortened: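 HEK293 stably expressing human UGT1A3 (G418-selected), 2 x 10^5 cells/well in 1 mL DMEM with 0.5% FBS, exposed immediately to drug for 6, 12 or 24 h; DMSO ≤0.1% final. Cells and medium separated by centrifugation, cell fraction resuspended in PBS; aliquots mixed 1:1 with methanol/acetic acid (100:1), spun, supernatant analysed by LC-MS/MS. Triplicate determinations, mean ± SD.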

HEK293 [11] = assay: Cytotoxicity against HEK293 cells expressing UGT1A3 assessed as decrease in cell viability by measuring intracellular ATP content at 0.1 mM by CellTiter-Glo luminescent assay; type: ADME, cell-based; settings: human, hek293, 100 µM; TDE = time-dependent effect; procedure, shortened: as §1
HEK293 [12] = assay: Cytotoxicity against HEK293 cells expressing UGT1A3 assessed as decrease in cell viability at 0.1 mM by MTT assay; type: ADME, cell-based; settings: human, hek293, 100 µM; TDE = time-dependent effect
HEK293 [13] = assay: Cytotoxicity against HEK293 cells expressing UGT1A4 assessed as decrease in cell viability at 0.1 mM by MTT assay; type: ADME, cell-based; settings: human, hek293, 100 µM; TDE = time-dependent effect
HEK293 [14] = assay: Cytotoxicity against mock transfected HEK293 cells assessed as decrease in cell viability by measuring intracellular ATP content at 0.1 mM by CellTiter-Glo luminescent assay; type: cell-based; settings: human, hek293, 100 µM; TDE = time-dependent effect
Procedure, shortened: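 Mock-transfected HEK293 cells seeded at 2 x 10^4 cells/well in DMEM with 0.5% FBS, drug added at once and incubated 6, 12 or 24 h. Viability read either by WST-8 (CCK-8) formazan absorbance at 450 nm or by intracellular ATP luminescence (CellTiter-Glo), as percent of control cells; mean ± SD of triplicates. Final DMSO ≤0.1%.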

Drug metabolism [4]: metabolite_not_detected | Drug uptake (Hepatocyte [6]): Active | Drug uptake (Hepatocyte [8]): Active | Drug metabolism [10]: metabolite_detected
Structure (SMILES): O=C([O-])Cc1ccccc1Nc1c(Cl)cccc1Cl.[Na+] [DICLOFENAC SODIUM]
Activity (HEK293 [1]): < 5.4% | Activity (HEK293 [2]): Non-toxic | Activity (HEK293 [3]): tde | Activity (HEK293 [5]): tde | Activity (HEK293 [7]): Non-toxic | Activity (HEK293 [9]): Non-toxic | Activity (HEK293 [11]): tde | Activity (HEK293 [12]): tde | Activity (HEK293 [13]): tde | Activity (HEK293 [14]): tde
